Data taken from ChEMBL document CHEMBL4368859, “Discovery of boron-containing compounds as Aβ aggregation inhibitors and antioxidants for the treatment of Alzheimer's disease” (Medchemcomm, 2018).
Calls of active or inactive are those of the source. The calls are words filed in the database; no cut-off is given here.

Experiments:
[1] = target: T1, Amyloid-beta precursor protein (Homo sapiens, UniProt P05067); test: Inhibition of self-induced aggregation of amyloid beta (1 to 42) (unknown origin) at 20 uM after 48 hrs by thioflavin T-based fluorescence method relative to control
T1 sequence (P05067 whole entry): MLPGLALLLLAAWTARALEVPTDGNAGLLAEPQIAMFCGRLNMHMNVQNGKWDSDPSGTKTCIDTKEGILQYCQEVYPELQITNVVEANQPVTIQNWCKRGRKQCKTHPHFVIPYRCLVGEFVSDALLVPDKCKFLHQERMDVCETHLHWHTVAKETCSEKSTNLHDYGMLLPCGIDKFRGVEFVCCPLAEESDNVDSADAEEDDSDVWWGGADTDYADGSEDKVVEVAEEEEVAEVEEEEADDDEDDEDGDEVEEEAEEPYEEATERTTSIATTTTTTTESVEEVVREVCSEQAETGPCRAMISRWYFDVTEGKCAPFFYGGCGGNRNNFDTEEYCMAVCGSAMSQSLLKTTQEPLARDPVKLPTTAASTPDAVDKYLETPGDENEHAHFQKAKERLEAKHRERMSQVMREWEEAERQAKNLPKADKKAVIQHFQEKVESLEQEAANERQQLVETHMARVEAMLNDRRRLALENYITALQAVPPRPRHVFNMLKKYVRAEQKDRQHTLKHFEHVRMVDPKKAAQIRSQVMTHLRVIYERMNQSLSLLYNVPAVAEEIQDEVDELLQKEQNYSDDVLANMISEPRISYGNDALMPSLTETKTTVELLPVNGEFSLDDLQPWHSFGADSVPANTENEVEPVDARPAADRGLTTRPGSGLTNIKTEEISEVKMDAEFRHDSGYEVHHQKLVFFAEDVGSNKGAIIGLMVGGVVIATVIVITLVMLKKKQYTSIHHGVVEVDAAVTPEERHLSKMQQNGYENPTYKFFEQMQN
Summary of the method: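 Aβ1-42 stock was in 1% ammonium hydroxide, diluted in 50 mM phosphate buffer (pH 7.4). Peptide (25 µM final) was incubated ± compound at 37 °C for 48 h, with peptide-free blanks. Samples were diluted in 50 mM glycine-NaOH (pH 8.0) with 5 µM ThT and read after 5 min (ex 450/em 485 nm). Inhibition = (1−IFi/IFc)×100 after background subtraction. At least three independent measurements, mean ± SD.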

[2] = Antioxidant activity assessed as trolox equivalents of AAPH radical scavenging activity at 20 uL preincubated for 10 mins followed by AAPH addition measured every min for 120 mins by ORAC-FL assay; assay type: functional
Summary of the method: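 Test compound diluted to 10 µM in 75 mM phosphate buffer (pH 7.4). It was pre-incubated with fluorescein (70 nM final) at 37 °C, then AAPH (40 mM solution) was added. Fluorescence (ex 485/em 520 nm) was read each minute for 120 min. […] Triplicates, at least three independent runs, mean ± SD.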

[3] = target: T1, Amyloid-beta precursor protein; test: Inhibition of self-induced aggregation of amyloid beta (1 to 42) (unknown origin) after 48 hrs by thioflavin T-based fluorescence method
[4] = target: T1, Amyloid-beta precursor protein; test: Potency index, ratio of curcumin IC50 to test compound IC50 for self-induced aggregation of amyloid beta (1 to 42) (unknown origin)
[5] = Metal chelating activity assessed as Cu2+-compound complex formation by measuring shift in maximum absorption wavelength at 20 uM after 30 mins by UV-Vis spectrophotometric method
Summary of the method: (§1)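 UV-Vis absorption spectra were recorded for compound (20 µM final) alone or with CuSO4, FeSO4 or ZnCl2 (40 µM final) after 30 min. Medium was 20% (v/v) ethanol/buffer (20 mM HEPES, 150 mM NaCl, pH 7.4), at room temperature.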

[6] = Metal chelating activity assessed as Fe2+-compound complex formation by measuring shift in maximum absorption wavelength at 20 uM after 30 mins by UV-Vis spectrophotometric method; summary of the method: as §1
[7] = Metal chelating activity assessed as Fe3+-compound complex formation at 20 uM after 30 mins by UV-Vis spectrophotometric method
[8] = Metal chelating activity assessed as Zn2+-compound complex formation at 20 uM after 30 mins by UV-Vis spectrophotometric method; summary of the method: as §1

Row | SMILES | inhibition [1] | Activity (umolequiv/umol) [2] | IC50 [3] | other results
1 | OB1Oc2ccc3ccc(O)cc3c2C=C1c1cc(O)cc(O)c1 | 78.7% | 5.34 | 4.9 µM | 
2 | OB1Oc2ccc3ccccc3c2C=C1c1ccc(O)cc1 | 0% | 2.06 |  | 
3 | CN(C)c1ccc2c3c(ccc2c1)OB(O)C(c1ccc(O)cc1)=C3 | 0% | 2.41 |  | 
4 | COc1cc(/C=C/C(=O)O)ccc1O |  | 3.24 |  | 
5 | OB1Oc2ccc3cc(O)ccc3c2C=C1c1ccc(O)c(O)c1 | 80.5% | 4.05 | 4.6 µM | 
6 | COc1ccc(/C=C/c2cc(OC)cc(OC)c2)cc1 |  | 0.21 |  | 
7 | OB1Oc2ccc3cc(O)ccc3c2C=C1c1cc(O)cc(O)c1 | 70.3% | 5.87 | 8.9 µM | 
8 | OB1Oc2ccc3ccccc3c2C=C1c1cc(O)cc(O)c1 | 67.3% | 3 | 12.6 µM | 
9 | CN(C)c1ccc2c3c(ccc2c1)OB(O)C(c1ccc(O)c(O)c1)=C3 | 49.5% | 4.88 |  | 
10 | OB1Oc2ccc3ccccc3c2C=C1c1ccc(O)c(O)c1 | 43.7% | 2.7 |  | 
11 | CN(C)c1ccc2c3c(ccc2c1)OB(O)C(c1cc(O)cc(O)c1)=C3 | 32.4% | 5.27 |  | 
12 | Oc1ccc(/C=C/c2cc(O)cc(O)c2)cc1 |  | 5.33 |  | 
13 | OB1Oc2ccc(O)cc2C=C1c1ccc(O)c(O)c1 | 58.8% | 4.09 | 17.5 µM | 
14 | OB1Oc2cc(O)ccc2C=C1c1cc(O)cc(O)c1 | 50.2% | 4.84 | 21.7 µM | 
15 | OB1Oc2ccc3cc(O)ccc3c2C=C1c1ccc(O)cc1 | 12.3% | 3.94 |  | 
16 | OB1Oc2ccc3ccc(O)cc3c2C=C1c1ccc(O)cc1 | 20.5% | 4.45 |  | 
17 | OB1Oc2ccc3ccc(O)cc3c2C=C1c1ccc(O)c(O)c1 | 82.8% | 4.55 | 3.4 µM | Ratio IC50 [4]: 4; Activity [5]: 355 nm; Activity [6]: 350 nm; Activity [7]: inactive; Activity [8]: inactive
